Assay: Toxicity liver stage against HepG2, at 10uM
Format: cell-based
Design: test concentration 10 uM, cell line HepG2-A16-CD81EGFP
Conditions: human, HepG2-A16-CD81EGFP cells; read-out: INHIBITION
In short: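 Uninfected HepG2-A16-CD81EGFP cells, 3 × 10^3 per well, 1536-well, plated on prespotted compound at 10 μM final, parasite-free screening media added to match infected plates; puromycin 10 μM positive, DMSO 0.5% negative; run in parallel with 48 h PbLuc assay at 37 °C, 5% CO2; viability by CellTiter-Glo luminescence, normalized to controls.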

Row | SMILES | cytotoxicity at 10 µM
1 | O=C(NC[C@H]1OC[C@@H](N(CC2CC2)CC2CC2)[C@@H]1O)Nc1ccccc1 | -2.62%
2 | CC(=O)N1CCC(N2CCOC[C@H]2c2nc(-c3ccncc3)c[nH]2)CC1 | 1.58%
3 | CCOC(=O)[C@H]1[C@@H](O)C(=O)N(C)C12CCN(C(=O)CC1CCCC1)CC2 | -1%
4 | COCCCNC(=O)c1cc(-c2ccc(OC)cc2)nn1C | 1.54%
5 | Cc1nnc2ccc(OCCNS(=O)(=O)c3cccs3)nn12 | -12.1%
6 | O=C(c1ccc(F)cc1F)N(CC(F)(F)F)C1CCOCC1 | 1.24%
7 | O=C(c1ccnnc1)N1CCO[C@H]2[C@@H](OCc3cccnc3)CC[C@@H]21 | 2.93%
8 | COc1nn(C)c2c1CCCN(C(=O)c1ccccc1F)C2 | 11.5%
9 | O=C1COC2(CCN(S(=O)(=O)C3CC3)CC2)CN1c1ccsc1 | 6.12%
10 | O=C(c1ccc2c(c1)OCO2)N1CCCSCC1CN1CCCC1 (stereo not drawn) | 6.95%
11 | CCC(C)c1noc(C2CCN(C(=O)c3cccnc3)CC2)n1 (stereo not drawn) | -10.7%
12 | O=C1CN(C(=O)C2CN(c3cccc(Cl)c3)CCO2)CCN1 (stereo not drawn) | -1.77%
13 | c1ccc2ncc(CC3CNCCOC3)cc2c1 (stereo not drawn) | -3.93%
14 | COc1ncc(CN2CCCC2c2[nH]ncc2C(=O)N(C)C)cn1 (stereo not drawn) | -0.116%
15 | CNC(=O)C1(C)CN(Cc2cn(C)c3ccc(F)cc23)CCO1 (stereo not drawn) | 0.187%
16 | O=C(NCCc1ccccc1)C1CCN(C(=O)Cn2cncn2)C1 (stereo not drawn) | 2.55%
17 | O=C(CNC(=O)C1(c2ccc(F)cc2F)CCC1)Nc1ccccn1 | -16.5%
18 | Cc1ncc2c(n1)CN(CC1CCCCO1)CC2 (stereo not drawn) | -2.3%
19 | Cc1ccc(S(N)(=O)=O)cc1C(=O)NC1CCCN(C)C1 (stereo not drawn) | -1.96%
20 | Cc1ncccc1NS(=O)(=O)Cc1cccc(F)c1 | 2.43%
21 | O=C1CSc2ccc(C(=O)N3CCCC(n4cccn4)C3)cc2N1 (stereo not drawn) | -6.65%

Row | SMILES | cytotoxicity at 10 µM
22 | Cc1ccc(C(F)(F)F)cc1NC(=O)C1CCCN1 (stereo not drawn) | 4.28%
23 | CC1CCN(c2ccc(C(=O)N3CCCC3c3nncn3C)cn2)CC1 (stereo not drawn) | -1.88%
24 | COc1ccc(Cl)cc1CCNC(=O)NCc1noc(C)n1 | -4.76%
25 | CN(Cc1ccc(C#N)cc1)CC1CCS(=O)(=O)C1 (stereo not drawn) | -5.78%
26 | CNC(=O)C1CCCCN1C(=O)c1cn(CCOC)c2ccccc12 (stereo not drawn) | -0.408%
27 | CC(C(=O)N1CCN(C(=O)c2ccc(F)cc2)CC1)n1ccnc1 (stereo not drawn) | -2.2%
28 | CC(O)CNCc1c[nH]nc1-c1cc2ccccc2o1 (stereo not drawn) | 0.788%
29 | Cc1c(CC(=O)N2CCSCC2)nnn1-c1cccc(Cl)c1 | -3.89%
30 | Cc1ccc(O)c(CNC2CCc3nc(C)nn3C2)n1 (stereo not drawn) | -1.08%
31 | COc1cc(F)ccc1N(C)Cc1cccnc1 | -3.47%
32 | Cc1cc(NCC2CC(=O)Nc3ccccc32)nc(C)n1 (stereo not drawn) | 0.344%
33 | O=C(NCCc1ccccn1)N1CCSC2(CCCCC2)C1 | -18.6%
34 | CCN(Cc1ccoc1)C(C(N)=O)c1cccc(Br)c1 (stereo not drawn) | 2.34%
35 | Cc1noc(CNC(=O)[C@@H](C)NC(=O)OC(C)(C)C)n1 | 4.91%
36 | N#Cc1ccc(OCCN2CCNC(=O)C2c2cccs2)cc1 (stereo not drawn) | -2.62%
37 | Cc1ccccc1C(CC(=O)N1CCc2sccc2C1)NC(N)=O (stereo not drawn) | 0.0773%
38 | c1ccc(NCc2ccsc2)c(Cn2cncn2)c1 | 1.42%
39 | Cc1ccc(CNC2CCN(CCc3ccncc3)CC2)s1 | -13.9%
40 | CC(Sc1nnnn1C1CCOCC1)C(=O)NC1CCCCC1 (stereo not drawn) | 18.3%
41 | Cc1nc(CN2CCCC(N(C)CCc3cccs3)C2)no1 (stereo not drawn) | -21.8%
42 | CO[C@H]1CCN(C(=O)Cc2ccccn2)[C@H]1Cc1ccncc1 | 2.26%

Row | SMILES | cytotoxicity at 10 µM
43 | CN1CCN(c2ccc(C(=O)N3CCCC(c4ncc[nH]4)C3)cc2)CC1 (stereo not drawn) | 4.15%
44 | O=C(c1cncc(NCC2COc3ccccc3C2)n1)N1CCOCC1 (stereo not drawn) | -3.37%
45 | CC(C)(C)N1CC(c2ncc(-c3ccc4c(c3)OCCO4)[nH]2)CC1=O (stereo not drawn) | 6.19%
46 | COc1cccc(-c2cnnc(N(C)CCC3CCCCO3)n2)c1 (stereo not drawn) | 12.7%
47 | CCCc1n[nH]c(=O)n1[C@@H](CC)c1ccccc1 | -5.22%
48 | Cn1cnnc1C1CCCN(Cc2nc(Cc3ccccc3)no2)C1 (stereo not drawn) | -4.29%
49 | COCCN(C)CC(=O)N1C[C@@H](C)[C@](O)(C(C)C)C1 | 4.9%
50 | COc1ccc(OC)c(C2CCN(CC(C)(C)N3CCOCC3)C2)c1 (stereo not drawn) | -0.359%
51 | C=C(C)COc1ccccc1CN1CCC(C(=O)NCC)C1 (stereo not drawn) | 11.6%
52 | Cn1cccc1-c1cc(C(=O)N2CCCC2C(F)(F)F)[nH]n1 (stereo not drawn) | -0.968%
53 | CC(C)[C@H]1CN(C(=O)CC2CCC2)C[C@@H]1N(C)C | 8.91%
54 | COc1ccc(CN2C[C@@H](CN(C)C)[C@@H](CO)C2)cc1OC | -1.19%
55 | Cc1ccc(C2(CN3CCCC3)CCNCC2)nc1 | -12.8%
56 | COc1cc2nc3n(c(=O)c2cc1OC)CCN(C)CC3 | 2.39%
57 | CC1CCCN(CCNC(=O)c2ccn(-c3ccc(F)cc3)n2)C1 (stereo not drawn) | -0.734%
58 | O=C(CN1C=Nc2ccccc2S1(=O)=O)NCc1ccccc1F | -3.73%
59 | CN(C)c1ccc(C(=O)N2CCCC(n3cccn3)C2)nn1 (stereo not drawn) | -4.43%
60 | Cc1cnc2c(S(=O)(=O)NCC3CCOC3)cccc2c1 (stereo not drawn) | -6.94%
61 | CC(C)(C)c1ncc(C(=O)NC(C(N)=O)c2ccccc2)s1 (stereo not drawn) | -1.96%
62 | Cc1cc(NC(=O)CN(C)C2CCCN(c3cccnn3)C2)on1 (stereo not drawn) | -5.93%
63 | Cc1ccc(CC(=O)N2CCCC(c3nccs3)C2)cn1 (stereo not drawn) | -2.01%

Row | SMILES | cytotoxicity at 10 µM
64 | Cc1ccc(N(CCC#N)C(=O)CN2CCCC2c2ccsc2)cc1 (stereo not drawn) | -9.01%
65 | CN(C)c1ccc(C(=O)N2CCCC2c2noc(C3CC3)n2)nn1 (stereo not drawn) | -8.36%
66 | CN(Cc1noc(C2CC2)n1)C1CCN(Cc2ncc[nH]2)C1 (stereo not drawn) | -1.87%
67 | CCc1cc(CNC(=O)N2CCC(Cc3cnn(C)c3)C2)on1 (stereo not drawn) | -6.04%
68 | CNc1nc(CNC(=O)Nc2cccc(Cl)c2OC)cs1 | -12.4%
69 | Cn1cc(C(=O)CC2CCCN2C(=O)c2coc3ccccc23)cn1 (stereo not drawn) | -0.65%
70 | CCNC(c1ccc(Cl)cc1)c1cccnc1 (stereo not drawn) | 5.71%
71 | CS(=O)(=O)NCC1CCCN(C(=O)COCC(F)(F)F)C1 (stereo not drawn) | -3.12%
72 | Cc1ncc2c(n1)CN(CCCc1nc3ccccc3o1)CC2 | 6.81%
73 | O=C(c1cccc(CNCC2CNc3ccnn3C2)c1)N1CCCC1 (stereo not drawn) | 6.26%
74 | CCn1cc(NC(=O)NCC(O)CN2CCCCC2)cn1 (stereo not drawn) | 3.75%
75 | O=C(Nc1cccnc1)[C@H]1C[C@H]2OCC[C@H]2N(C(=O)c2ccsc2)C1 | -1.24%
76 | c1cncc(OC[C@]23COC[C@H]2CN(Cc2ccsc2)C3)c1 | 14.7%
77 | Fc1ccc(CN2CCC(c3n[nH]c4ncccc34)CC2)cc1F | 9.12%
78 | c1cnc(NC2COC3(CCN(Cc4ccoc4)CC3)C2)nc1 (stereo not drawn) | 2.11%
79 | CC(C)c1nn(C)c(N(C)C)c1CNCCC(=O)N(C)C | -6.02%
80 | CS(=O)(=O)N1CCOCC2(CN(Cc3ccco3)CCO2)C1 (stereo not drawn) | -5.04%
81 | Cn1cc(CN2CC[C@H]3O[C@@H](COCc4cccnc4)CC[C@H]32)cn1 | -73.8%
82 | O=C(C1=CCCCC1)N1CCC2(CC1)COC(COc1ccccn1)C2 (stereo not drawn) | -1.88%
83 | COC1COC2(CCN(Cc3ccccc3F)CC2)C1 (stereo not drawn) | -5.58%
